The source made the active and inactive calls.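 Rule for the calls, unless noted: active = inhibition above 20% together with a positive visual image hit; inconclusive = visual image hit but inhibition not above 20%; inactive = no visual image hit.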
Key:
[1] = inhibitors of TNFa-induced NFkB p65 translocation, primary screen, imaging, HUVEC, MLSMR starter and 10KST1 sets (AID 438); conditions: HUVEC TNFa-induced p65 nuclear translocation; cell count: measured here: nuclei count (cytotoxicity indicator), at 2.08 µM; inhibition: at 2 µM, stronger effect = higher value, 0% TNFa-plus-vehicle, 100% no-TNFa wells;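 note: compound added about 3h40 before a 20 min TNFalpha stimulation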;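 for inhibition: signal is the nuclear over cytoplasmic p65 intensity ratio per well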
[2] = inhibitors of mutant huntingtin aggregation, primary screen, imaging, exon1htt(103Q)mCFP cells, high-content imaging (AID 483;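 active = visual image review flags a hit and inhibition of aggregation exceeds 20%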;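 note: compound exposure lasted 3 days before fixation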;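 for nuclei count: percent of the per-plate median nuclei count of sample wells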); conditions: exon1htt(103Q)mCFP cell line, aggregate imaging, at 2 µM; inhibition of aggregation: stronger effect = higher value; nuclei count: measured here: cell count, toxicity
[3] = inhibitors of E-selectin induction by TNFa, primary screen, imaging, HUVEC, immunofluorescence, MLSMR starter and 10KST1 sets (AID 487;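 active = visually confirmed hit in the image check and inhibition above 20%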;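 for inhibition: signal is fraction of cell area covered by stained E-selectin grains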;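 for nuclei count: 100% = median nuclei count of all wells on the same plate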); conditions: HUVEC TNFalpha-induced E-selectin immunofluorescence imaging, at 2 µM; inhibition: stronger effect = higher value; nuclei count: measured here: cell number, toxicity
[4] = molecular target: Voltage-gated potassium channel subunit beta-2 (Rattus norvegicus) (UniProt P62483); experiment: KvBeta enzyme negative modulators, primary screen, biochemical, NADPH fluorescence (AID 622;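 active = fluorescence slope higher than the sample average by over 3 SD, cut at about -0.22 in these data, passing the limit was not always enough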;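 note: slope of raw intensity against log time taken from 70 to 1610 s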); conditions: recombinant KvBeta, 4-cyanobenzaldehyde reduction, at 10 µM, stronger effect = higher value
[5] = molecular target: Voltage-gated potassium channel subunit beta-2 (Rattus norvegicus) (UniProt P62483); experiment: KvBeta positive modulators, primary screen, biochemical, NADPH fluorescence (AID 623;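 active = NADPH fluorescence slope more negative than the mean of all samples by about 3 SD, 99.7% confidence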;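 note: fluorescence intensity change per second fitted from 20 to 320 s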); conditions: Recombinant KvBeta, NADPH fluorescence decrease slope, 10 min; at 10 µM; stronger effect = lower value
[6] = molecular target: Alpha-2C adrenergic receptor (Homo sapiens) (UniProt P18825); experiment: modulators of alpha2C/GIRK thallium flux, primary screen, cell-based, HEK293 alpha2C/GIRK1/2 (AID 624;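 active = fluorescence slope after compound addition differing from the mean of all screened samples at 99.7% confidence, in either direction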;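 note: slope of fluorescence ratio to pre-addition baseline per second over 15 to 24 s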); conditions: thallium flux BTC fluorescence, at 10 µM, actives lie on both sides
[7] = inhibitors of Sendai virus-induced IRF3 signaling, primary screen, TLR/RLR signaling modifier project, cell-based, Sendai virus stimulus, luciferase, 10K MLSCN set (AID 602276;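 active = inhibition at or above 50% at 10 µM; inactive = inhibition below 50%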;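 note: firefly luciferase from ISG56 promoter only with Renilla not read in this screen; 0% = Sendai virus plus DMSO and 100% = medium plus DMSO without virus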); conditions: HEK293 RL24 IRF3 luciferase reporter, at 10 µM, stronger effect = higher value
[8] = inhibitors of poly I:C-induced TLR3 signaling, primary screen, cell-based, poly I:C stimulus, luciferase, 10K MLSCN set (AID 602277;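 active = inhibition of the reporter signal at or above 50%; inactive = inhibition below 50%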); conditions: HEK293-TLR3 RL24 IRF3 luciferase reporter, at 10 µM, stronger effect = higher value
[9] = inhibitors of larval lipid processing in zebrafish, primary screen, whole organism, PED6 fluorescence, gall bladder and intestine (AID 686;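 active = a full or partial loss of lipid-probe fluorescence in the fish gall bladder, intestine or both, judged by eye; inactive = no fluorescence loss, or compound toxic to the fish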;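 note: larvae 5 to 7 days old with five fish per well; signal comes from phospholipase A2 cleavage of quenched PED6 carried via bile; overnight exposure to compound and PED6 before scoring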); conditions: Zebrafish larvae PED6 lipid processing, fluorescence scoring; screened at 20 µM (by protocol)
Method in brief: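 Doses: 20 µM single dose. Test system: live zebrafish larvae aged 5-7 days, whole organism. Quantity: five larvae per well. Measured by: By-eye fluorescence microscopy. Reagent: ingested quenched lipid PED6 at 100 nM. Read-out: visual per-well fluorescence inhibition score. Times: overnight exposure of larvae to compound plus PED6.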

Sequence of Voltage-gated potassium channel subunit beta-2 (Rattus norvegicus) (P62483 whole entry, looked up): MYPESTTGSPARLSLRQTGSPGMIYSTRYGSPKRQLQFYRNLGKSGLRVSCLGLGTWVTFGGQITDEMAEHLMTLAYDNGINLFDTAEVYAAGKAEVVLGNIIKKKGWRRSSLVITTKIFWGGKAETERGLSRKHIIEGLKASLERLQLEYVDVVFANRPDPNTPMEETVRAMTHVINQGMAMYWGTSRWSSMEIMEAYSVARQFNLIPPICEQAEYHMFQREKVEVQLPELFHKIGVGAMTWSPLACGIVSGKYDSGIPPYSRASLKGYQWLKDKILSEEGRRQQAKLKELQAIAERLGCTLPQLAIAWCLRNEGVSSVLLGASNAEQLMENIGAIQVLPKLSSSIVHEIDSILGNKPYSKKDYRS
Sequence of Alpha-2C adrenergic receptor (Homo sapiens) (P18825 whole entry, looked up): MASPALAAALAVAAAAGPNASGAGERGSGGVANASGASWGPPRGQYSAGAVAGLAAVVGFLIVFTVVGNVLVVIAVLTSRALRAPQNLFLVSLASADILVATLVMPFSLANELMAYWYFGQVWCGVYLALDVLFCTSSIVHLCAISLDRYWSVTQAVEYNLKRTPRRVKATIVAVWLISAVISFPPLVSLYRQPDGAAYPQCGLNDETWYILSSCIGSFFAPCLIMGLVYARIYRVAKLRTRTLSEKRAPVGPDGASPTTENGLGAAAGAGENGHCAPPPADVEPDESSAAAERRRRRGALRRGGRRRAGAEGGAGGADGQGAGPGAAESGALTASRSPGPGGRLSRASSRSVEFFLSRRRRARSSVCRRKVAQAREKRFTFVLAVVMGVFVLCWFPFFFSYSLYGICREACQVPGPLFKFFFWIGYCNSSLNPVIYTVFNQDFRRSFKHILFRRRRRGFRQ

Row | Compound | cell count [1] | inhibition [1] | inhibition of aggregation [2] | nuclei count [2] [%] | inhibition [3] | nuclei count [3] [%] | fluorescence slope [4] | NADPH fluorescence slope [5] | slope [6] | inhibition [7] | inhibition [8] | outcome [9]
1 | CC1Cc2ccccc2N1C(=O)c1cnsn1 (stereo not given) | 623 | -4.5% (inactive) | -10.5% (inactive) | 103 | -138% (inactive) | 111 | -0.489 (inactive) | -0.000237 (inactive) | 0.00637 (inactive) | -9.05% (inactive) | -3.1% (inactive) | –
2 | CCCCOC(=O)c1cccc(NC(=O)CC)c1 | 667 | -22.3% (inactive) | -8.8% (inactive) | 97.1 | 16.4% (inactive) | 110 | -0.557 (inactive) | 4e-05 (inactive) | 0.00523 (inactive) | -34.7% (inactive) | -123% (inactive) | –
3 | COc1ccc(C2(C(=O)Nc3cc(C)on3)CCOCC2)cc1 | 312 | 0.4% (inactive) | 10.1% (inactive) | 108 | -51.8% (inactive) | 134 | -0.388 (inactive) | -4.8e-05 (inactive) | 0.00489 (inactive) | 13.8% (inactive) | 5.89% (inactive) | –
4 | CC1CCc2nn(CC(=O)NCc3ccc(F)cc3)cc2C1 (stereo not given) | 919 | 1.2% (inactive) | -5.6% (inactive) | 112 | -72.4% (inactive) | 119 | -0.628 (inactive) | -3.4e-06 (inactive) | 0.00689 (inactive) | -0.348% (inactive) | 20.2% (inactive) | –
5 | CCOc1ccccc1-n1nnnc1SCC(=O)Nc1cc2oc3ccccc3c2cc1OC | 374 | -2.9% (inactive) | 4.8% (inactive) | 99.1 | -108% (inactive) | 118 | -0.568 (inactive) | 2.4e-05 (inactive) | 0.00931 (inactive) | -7.46% (inactive) | 15.7% (inactive) | –
6 | Fc1cccc(Nc2ncnc3c2cnn3-c2ccccc2)c1 | 644 | -3.3% (inactive) | 0.4% (inactive) | 109 | -51.7% (inactive) | 127 | -0.57 (inactive) | 4.4e-06 (inactive) | 0.00538 (inactive) | -54.2% (inactive) | -148% (inactive) | –
7 | Cc1[nH]nc(N=CC2=C(O)CC(C)(C)CC2=O)c1-c1ccc(Cl)cc1 | 344 | 10.1% (inactive) | -7.7% (inactive) | 102 | -27.4% (inactive) | 128 | -0.402 (inactive) | 1.2e-05 (inactive) | 0.00588 (inactive) | 11.6% (inactive) | -25.9% (inactive) | –
8 | CC(=O)C1=C(C)OC(N)=C(C#N)C1c1ccncc1 (stereo not given) | 322 | 3.7% (inactive) | -14.4% (inactive) | 97.8 | 39.3% (inactive) | 112 | -0.616 (inactive) | -5.3e-05 (inactive) | 0.004 (inactive) | 12.5% (inactive) | 16.8% (inactive) | –
9 | CCCCc1cc2c(c(NC(C)=O)n1)c(=O)oc1ccccc12 | 620 | -9.4% (inactive) | 14.7% (inactive) | 110 | 3.6% (inactive) | 104 | -0.509 (inactive) | -2.7e-05 (inactive) | 0.00617 (inactive) | 12.1% (inactive) | 40.5% (inactive) | –
10 | Cc1ccc(N(C(=O)C2CCC(=O)N2)C2(C(=O)NC3CCCCC3)CCCCC2)cc1 (stereo not given) | 690 | 11.9% (inactive) | 22.8% (inactive) | 85.5 | -16.1% (inactive) | 84.9 | -0.558 (inactive) | 3.4e-05 (inactive) | 0.00517 (inactive) | -4.63% (inactive) | 5.62% (inactive) | –
11 | COc1ccc(CCNC(=O)C2CCCN(c3nn4c(=O)cc(C)nc4s3)C2)cc1OC (stereo not given) | 371 | -4% (inactive) | 10.8% (inactive) | 94.9 | -9% (inactive) | 100 | -0.403 (inactive) | -5.9e-05 (inactive) | 0.0045 (inactive) | 19.7% (inactive) | 16.7% (inactive) | –
12 | O=C(Nc1ccc(N2CCCC2)cc1)c1ccc(Br)o1 | 303 | -8.4% (inactive) | 36.8% (inactive) | 94.4 | -59.6% (inactive) | 94.7 | -0.398 (inactive) | -6.5e-05 (inactive) | 0.00868 (inactive) | -34% (inactive) | -152% (inactive) | –
13 | O=S(=O)(Nn1cnnc1)c1ccccc1Cl | 647 | 4.3% (inactive) | -12.3% (inactive) | 99 | 45.5% (inactive) | 81.7 | -0.402 (inactive) | -8.6e-06 (inactive) | 0.00434 (inactive) | -7.35% (inactive) | -10.4% (inactive) | inactive
14 | COCCCNC(=O)CC1Oc2ccccc2NC1=O (stereo not given) | 762 | 0% (inactive) | 13.4% (inactive) | 87.3 | -48.7% (inactive) | 112 | -0.54 (inactive) | -5.2e-05 (inactive) | 0.00685 (inactive) | 14.8% (inactive) | 33.9% (inactive) | –
15 | COc1ccc(C)cc1-n1nnnc1SC/C(O)=C(\C#N)c1nc2ccccc2[nH]1 | 614 | 5.1% (inactive) | -491% (inactive) | 42.2 | -42.5% (inactive) | 104 | -0.431 (inactive) | -3.4e-05 (inactive) | 0.00627 (inactive) | 15.6% (inactive) | 27% (inactive) | active; weak signal in gallbladder only
16 | CCc1ccc2[nH]c(=O)c(C(c3nnnn3CC3CCCO3)N3CCN4CCCC4C3)cc2c1 (stereo not given) | 314 | 12.3% (inactive) | -16.9% (inactive) | 107 | 13.9% (inactive) | 102 | -0.382 (inactive) | -5.9e-05 (inactive) | 0.00534 (inactive) | 9.53% (inactive) | 4.74% (inactive) | inactive
17 | CCCn1c(SCC(=O)NC(C)(C)C)nnc1C(C)C | 603 | -6.3% (inactive) | 6.5% (inactive) | 102 | 19.4% (inactive) | 99.9 | -0.537 (inactive) | -0.000121 (inactive) | 0.00641 (inactive) | 13% (inactive) | 23.2% (inactive) | –
18 | CCc1n[nH]c2c1C(=O)CC(C)(C)C2 | 438 | -5.8% (inactive) | 4.8% (inactive) | 97.7 | 19.5% (inactive) | 110 | -0.382 (inactive) | -5e-05 (inactive) | 0.00556 (inactive) | -8.61% (inactive) | -7.25% (inactive) | inactive
19 | COc1ccc(OC)c(NC(=O)C23CCC(C)(C(=O)C2)C3(C)C)c1 (stereo not given) | 512 | -4.8% (inactive) | 4.8% (inactive) | 98.5 | -103% (inactive) | 125 | -0.455 (inactive) | -0.00015 (inactive) | 0.00548 (inactive) | 12.9% (inactive) | 26.7% (inactive) | inactive
20 | O=C(O)COc1cccc(NC(=O)C2CCCO2)c1 (stereo not given) | 308 | -7% (inactive) | 0.8% (inactive) | 97.2 | -14.3% (inactive) | 90 | -0.471 (inactive) | 1.1e-05 (inactive) | 0.00558 (inactive) | -6.85% (inactive) | -4.06% (inactive) | inactive
21 | Cc1ccc(S(=O)(=O)N2CCN(C(=O)N3CCOCC3)C2C)cc1 (stereo not given) | 469 | 7.3% (inactive) | 12.7% (inactive) | 102 | -48.1% (inactive) | 108 | -0.439 (inactive) | -5.1e-05 (inactive) | 0.00556 (inactive) | 11.8% (inactive) | 45.8% (inactive) | inactive
22 | COC(=O)Cc1cc(=O)n(-c2ccccc2)[nH]1 | 435 | 3.1% (inactive) | -18.2% (inactive) | 106 | -67.7% (inactive) | 111 | -0.379 (inactive) | -1.8e-05 (inactive) | 0.00454 (inactive) | 17.9% (inactive) | 21.3% (inactive) | inactive
23 | Cc1cc(C(=O)COc2cccc3cccnc23)c(C)n1C | 703 | 1.8% (inactive) | -22.3% (inactive) | 107 | -154% (inactive) | 117 | -0.327 (inactive) | -1.7e-05 (inactive) | 0.00438 (inactive) | -44.6% (inactive) | -68% (inactive) | inactive
24 | CN(C)c1nc(Oc2ccc(N)cc2)nc(N(C)C)n1 | 362 | 2.1% (inactive) | 15.5% (inactive) | 94.2 | 27% (inactive) | 92 | -0.379 (inactive) | -7.9e-05 (inactive) | 0.00462 (inactive) | -1.54% (inactive) | -2.53% (inactive) | inactive
25 | Cc1cc(C)c(C(=O)Nc2ccc(S(=O)(=O)Nc3onc(C)c3C)cc2)c(C)c1 | 680 | 0.3% (inactive) | -6.2% (inactive) | 113 | -36.9% (inactive) | 114 | -0.493 (inactive) | -2.1e-05 (inactive) | 0.00709 (inactive) | 18.6% (inactive) | 22.1% (inactive) | –

Source: PubChem BioAssay
